ChEMBL document CHEMBL2311425, “Histone deacetylase (HDAC) inhibitors with a novel connecting unit linker region reveal a selectivity profile for HDAC4 and HDAC5 with improved activity against chemoresistant cancer cells” (J Med Chem, 2013)

Legend:
A2780 [1] = assay: Potentiation of 5 uM cisplatin-induced toxicity in 5 uM cisplatin resistant human A2780 cells at 1 uM pretreated for 48 hrs followed by 5 uM cisplatin treatment by MTT assay; format: functional
KYSE-510 [2] = assay: Potentiation of 0.75 uM cisplatin-induced toxicity in 0.5 uM cisplatin resistant human KYSE-510 cells at 1 uM pretreated for 48 hrs followed by 0.5 uM cisplatin treatment by MTT assay; format: functional
Method in brief: (§1)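 Cisplatin-resistant Kyse510 CisR (derived by weekly cycles of cisplatin over 24−30 weeks), grown in RPMI 1640 with 10% FCS at 37 °C, 5% CO₂. Test agent added 48 h before cisplatin, then 72 h further incubation. Viability by MTT (read at 544/690 nm) relative to untreated control wells. Combination index by Chou−Talalay method. Mean of three experiments.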

KYSE-510 [3] = assay: Potentiation of 0.75 uM cisplatin-induced toxicity in 0.5 uM cisplatin resistant human KYSE-510 cells at 0.25 uM pretreated for 48 hrs followed by 0.5 uM cisplatin treatment by MTT assay; format: functional; method in brief: as §1
MDA-MB-231 [4] = assay: Potentiation of 10 uM cisplatin-induced toxicity in 1 uM cisplatin resistant human MDA-MB-231 cells at 0.5 uM pretreated for 48 hrs followed by 1 uM cisplatin treatment by MTT assay; format: functional
MDA-MB-231 [5] = assay: Potentiation of 10 uM cisplatin-induced toxicity in 1 uM cisplatin resistant human MDA-MB-231 cells at 0.25 uM pretreated for 48 hrs followed by 1 uM cisplatin treatment by MTT assay; format: functional
KYSE-510 [6] = assay: Potentiation of 0.5 uM cisplatin-induced toxicity in 0.5 uM cisplatin resistant human KYSE-510 cells at 1 uM pretreated for 48 hrs followed by 0.5 uM cisplatin treatment by MTT assay; format: functional
CAL-27 [7] = assay: Potentiation of 1 uM cisplatin-induced toxicity in 1 uM cisplatin resistant human CAL27 cells at 0.5 uM pretreated for 48 hrs followed by 1 uM cisplatin treatment by MTT assay; format: functional
CAL-27 [8] = assay: Potentiation of 1 uM cisplatin-induced toxicity in 1 uM cisplatin resistant human CAL27 cells at 0.25 uM pretreated for 48 hrs followed by 1 uM cisplatin treatment by MTT assay; format: functional
MDA-MB-231 [9] = assay: Potentiation of 5 uM cisplatin-induced toxicity in 1 uM cisplatin resistant human MDA-MB-231 cells at 1.5 uM pretreated for 48 hrs followed by 1 uM cisplatin treatment by MTT assay; format: functional
MDA-MB-231 [10] = assay: Potentiation of 5 uM cisplatin-induced toxicity in 1 uM cisplatin resistant human MDA-MB-231 cells at 0.25 uM pretreated for 48 hrs followed by 1 uM cisplatin treatment by MTT assay; format: functional
CAL-27 [11] = assay: Potentiation of cisplatin-induced toxicity in cisplatin resistant human CAL27 cells at 1 uM pretreated for 48 hrs followed by cisplatin treatment by MTT assay; format: functional
Method in brief: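 Resistant sublines pretreated 48 h with 1 μM HDAC inhibitor, then cisplatin over a concentration range for 72 h; MTT viability read at 544/690 nm. Cisplatin IC50 from four-parameter logistic fit of pooled data (≥3 experiments, triplicate); shift factor = IC50 of cisplatin alone divided by IC50 of the combination.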

Histone deacetylase 1 = Histone deacetylase 1 (Homo sapiens, UniProt Q13547); assay: Inhibition of human HDAC1 by fluorescence assay
Histone deacetylase [12] = assay: Inhibition of HDAC in cisplatin sensitive human KYSE-510 cells after 18 hrs by fluorescence assay; format: cell-based
Histone deacetylase [13] = assay: Inhibition of HDAC in cisplatin sensitive human CAL27 cells after 18 hrs by fluorescence assay; format: cell-based; settings: cal-27
KYSE-510 [14] = assay: Cytotoxicity against cisplatin resistant human KYSE-510 cells after 72 hrs by MTT assay; format: functional, cell-based; settings: KYSE-510, 72 h
CAL-27 [15] = assay: Cytotoxicity against cisplatin resistant human CAL27 cells after 72 hrs by MTT assay; format: functional, cell-based; settings: CAL-27, 72 h
CAL-27 [16] = assay: Potentiation of 45 uM cisplatin-induced toxicity in 1 uM cisplatin resistant human CAL27 cells at 0.5 uM pretreated for 48 hrs followed by 1 uM cisplatin treatment by MTT assay; format: functional
MDA-MB-231 [17] = assay: Potentiation of […] cisplatin-induced toxicity in 1 uM cisplatin resistant human MDA-MB-231 cells at 0.25 uM pretreated for 48 hrs followed by 1 uM cisplatin treatment by MTT assay; format: functional
Histone deacetylase [18] = assay: Inhibition of HDAC in human A2780 cells after 18 hrs by fluorescence assay; format: cell-based
A2780 [19] = assay: Potentiation of 10 uM cisplatin-induced toxicity in 5 uM cisplatin resistant human A2780 cells at 0.5 uM pretreated for 48 hrs followed by 5 uM cisplatin treatment by MTT assay; format: functional
KYSE-510 [20] = assay: Potentiation of 3.16 uM cisplatin-induced toxicity in 0.5 uM cisplatin resistant human KYSE-510 cells at 0.5 uM pretreated for 48 hrs followed by 0.5 uM cisplatin treatment by MTT assay; format: functional
CAL-27 [21] = assay: Potentiation of 10 uM cisplatin-induced toxicity in 1 uM cisplatin resistant human CAL27 cells at 0.5 uM pretreated for 48 hrs followed by 1 uM cisplatin treatment by MTT assay; format: functional
CAL-27 [22] = assay: Potentiation of 10 uM cisplatin-induced toxicity in 1 uM cisplatin resistant human CAL27 cells at 0.25 uM pretreated for 48 hrs followed by 1 uM cisplatin treatment by MTT assay; format: functional
KYSE-510 [23] = assay: Potentiation of 1 uM cisplatin-induced toxicity in 0.5 uM cisplatin resistant human KYSE-510 cells at 1 uM pretreated for 48 hrs followed by 0.5 uM cisplatin treatment by MTT assay; format: functional
KYSE-510 [24] = assay: Potentiation of 1 uM cisplatin-induced toxicity in 0.5 uM cisplatin resistant human KYSE-510 cells at 0.25 uM pretreated for 48 hrs followed by 0.5 uM cisplatin treatment by MTT assay; format: functional
CAL-27 [25] = assay: Potentiation of 5 uM cisplatin-induced toxicity in 1 uM cisplatin resistant human CAL27 cells at 1.5 uM pretreated for 48 hrs followed by 1 uM cisplatin treatment by MTT assay; format: functional
CAL-27 [26] = assay: Potentiation of 5 uM cisplatin-induced toxicity in 1 uM cisplatin resistant human CAL27 cells at 1 uM pretreated for 48 hrs followed by 1 uM cisplatin treatment by MTT assay; format: functional
CAL-27 [27] = assay: Potentiation of 5 uM cisplatin-induced toxicity in 1 uM cisplatin resistant human CAL27 cells at 0.25 uM pretreated for 48 hrs followed by 1 uM cisplatin treatment by MTT assay; format: functional

Sequence of Histone deacetylase 1 (Q13547 whole entry): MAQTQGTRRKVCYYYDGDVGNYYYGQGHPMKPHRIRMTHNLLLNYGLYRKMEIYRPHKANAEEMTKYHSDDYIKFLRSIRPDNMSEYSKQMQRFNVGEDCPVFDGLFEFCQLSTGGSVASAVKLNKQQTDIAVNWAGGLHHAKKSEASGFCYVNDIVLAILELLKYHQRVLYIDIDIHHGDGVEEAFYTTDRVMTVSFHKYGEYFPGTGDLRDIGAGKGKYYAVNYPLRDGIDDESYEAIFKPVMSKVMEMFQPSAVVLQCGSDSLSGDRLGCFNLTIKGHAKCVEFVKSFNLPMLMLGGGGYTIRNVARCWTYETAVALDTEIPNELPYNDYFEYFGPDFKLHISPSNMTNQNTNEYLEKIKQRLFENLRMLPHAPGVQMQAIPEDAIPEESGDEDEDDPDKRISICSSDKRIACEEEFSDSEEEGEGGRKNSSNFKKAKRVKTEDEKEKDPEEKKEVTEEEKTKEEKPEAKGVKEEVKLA

## Cc1cc(C)cc(C(=O)NOCCCCCC(=O)NO)c1
A2780 [1]
  Activity: Dose-dependent effect
  fractional inhibitory concentration index (FICI): 0.64
KYSE-510 [2]
  Activity: Dose-dependent effect
  fractional inhibitory concentration index (FICI): 0.05
KYSE-510 [3]
  Activity: Dose-dependent effect
  fractional inhibitory concentration index (FICI): 0.1
MDA-MB-231 [4]
  Activity: Dose-dependent effect
MDA-MB-231 [5]
  Activity: Dose-dependent effect
KYSE-510 [6]
  Activity: Dose-dependent effect
  fractional inhibitory concentration index (FICI): 0.08
CAL-27 [7]
  Activity: Dose-dependent effect
  fractional inhibitory concentration index (FICI): <0.2
CAL-27 [8]
  Activity: Dose-dependent effect
  fractional inhibitory concentration index (FICI): <0.2
MDA-MB-231 [9]
  Activity: Dose-dependent effect
  fractional inhibitory concentration index (FICI): <0.2
MDA-MB-231 [10]
  Activity: Dose-dependent effect
  fractional inhibitory concentration index (FICI): <0.2
CAL-27 [11]
  Activity: Dose-dependent effect
  fold change (FC): 21.6
Histone deacetylase 1
  IC50: 320 nM
Histone deacetylase [12]
  IC50: 1000 nM
Histone deacetylase [13]
  IC50: 360 nM
KYSE-510 [14]
  IC50: 2480 nM
CAL-27 [15]
  IC50: 1810 nM
CAL-27 [16]
  Activity: Dose-dependent effect
  fractional inhibitory concentration index (FICI): 0.31
MDA-MB-231 [17]
  Activity: Dose-dependent effect
  fractional inhibitory concentration index (FICI): 0.9
Histone deacetylase [18]
  IC50: 650 nM
A2780 [19]
  Activity: Dose-dependent effect
  fractional inhibitory concentration index (FICI): 0.69
KYSE-510 [20]
  Activity: Dose-dependent effect
  fractional inhibitory concentration index (FICI): 0.09
CAL-27 [21]
  Activity: Dose-dependent effect
  fractional inhibitory concentration index (FICI): 0.41
CAL-27 [22]
  Activity: Dose-dependent effect
  fractional inhibitory concentration index (FICI): 0.85
KYSE-510 [23]
  Activity: Dose-dependent effect
  fractional inhibitory concentration index (FICI): 0.05
KYSE-510 [24]
  Activity: Dose-dependent effect
  fractional inhibitory concentration index (FICI): 0.13
CAL-27 [25]
  Activity: Dose-dependent effect
  fractional inhibitory concentration index (FICI): 0.22
CAL-27 [26]
  Activity: Dose-dependent effect
  fractional inhibitory concentration index (FICI): 0.26
CAL-27 [27]
  Activity: Dose-dependent effect
